Bioassay records as filed in PubChem BioAssay.
Sampled rows, rich in hits. Any-hit rate of the full collection: about 1.5%.
NR2E3 ag-1 – inhibitors of NR2E3-RetCOR corepressor binding, primary screen, NR2E3 agonist project, biochemical, TR-FRET, GST-NR2E3, biotin-RetCOR; Photoreceptor-specific nuclear receptor (Homo sapiens), Q9Y5X4; 1536-well; inhibition of corepressor binding, % at 4.78 µM; hit rate 0.12% among 320,000; AID 2300, 2010;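 active = percent inhibition above the cutoff of mean plus 3 SD of all tested compounds, set per screening campaign, cut at about 20% in these data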;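 note: 0% = DMSO wells and 100% = biotin wells as full block of FRET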
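System: GST-tagged NR2E3 plus biotinylated RetCOR corepressor; Amount: 1.35 nM GST-tagged NR2E3 final; Dosing: single nominal compound dose of 4.8 µM; Schedule: 5 h incubation at 4 °C; Technique: TR-FRET with europium anti-GST and streptavidin-D2, 340 nm excitation; Controls: biotin wells as high control, 0.6% DMSO wells as low control.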
GASC-1 inh – inhibitors of GASC-1 histone demethylase, primary screen, biochemical, fluorescence, DELFIA europium | GST-JMJD2C(1-420) H3K9me3 demethylation | inhibition, % at 2.35 µM | hit rate 0.069% among 330,000;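 active = more than half of a compound's replicate wells show inhibition beyond 50%, single wells judged on their own value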;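 note: signal counts dimethyl H3K9 product captured on neutravidin plate; 0% = median of DMSO wells and 100% = 0.3 times that DMSO median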
Target sequence (Q9H3R0 1-420 limits assumed): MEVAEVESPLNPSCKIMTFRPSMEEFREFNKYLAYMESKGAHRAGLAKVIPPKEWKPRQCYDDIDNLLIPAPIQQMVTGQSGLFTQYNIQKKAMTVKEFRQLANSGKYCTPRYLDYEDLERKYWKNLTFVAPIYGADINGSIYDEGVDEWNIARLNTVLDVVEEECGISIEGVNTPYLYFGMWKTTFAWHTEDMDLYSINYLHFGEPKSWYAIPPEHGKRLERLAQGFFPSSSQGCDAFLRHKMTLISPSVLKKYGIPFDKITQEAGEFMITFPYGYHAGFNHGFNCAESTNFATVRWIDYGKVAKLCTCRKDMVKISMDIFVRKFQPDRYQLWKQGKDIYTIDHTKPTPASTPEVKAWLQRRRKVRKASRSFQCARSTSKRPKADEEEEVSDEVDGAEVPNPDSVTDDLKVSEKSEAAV
NR2E3 ag-2 – NR2E3 agonists in two-hybrid cells, primary screen, cell-based, luminescence, CHO-S, Gal4-NCOR/VP16-NR2E3. Photoreceptor-specific nuclear receptor (Homo sapiens), Q9Y5X4. luciferase. inhibition of corepressor binding, % at 3.98 µM. hit rate 0.35% among 360,000. AID 602229, 2012;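 active = inhibition above the mean of all tested compounds plus 3 SD, cut at about 70% in these data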;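 note: 0% = DMSO with NR2E3 transfected cells and 100% = cells lacking NR2E3 construct; higher means lower luciferase signal from less NR2E3 corepressor binding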
697 NFkB inh – inhibitors of PMA/ionomycin-induced NF-kB reporter, 697 cells, primary screen, B-cell NF-kB inhibitor project, cell-based, luminescence, uHTS | AID 435022, 2010 | inhibition, % at 4 µM | 697 B-cell NF-kB luciferase reporter, 16 h | hit rate 0.33% among 330,000; in the data active = inhibition above about 35%
Jurkat NFkB inh – inhibitors of induced NF-kB luciferase reporter, primary screen, TCR NF-kB activation inhibitor project, cell-based, luminescence, uHTS | Jurkat, PMA/ionomycin-induced NF-kB luciferase reporter | inhibition, % at 4 µM | hit rate 0.53% among 330,000 | AID 435003, 2010; in the data active = inhibition above about 50%
GalR3 antagonist – GalR3 antagonists in HEK293 cells, primary screen, cell-based, fluorescence readout | HEK293 GalR3-CNG cAMP membrane potential fluorescence; galR3 body fused to GalR1 C-terminus | Galanin receptor type 3 (Homo sapiens), O60755 | hit rate 0.44% among 360,000 | inhibition, % at 3 µM;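 active = inhibition above the screen-wide average plus 3 SD, cut at about 13% in these data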;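 note: forskolin and galanin both at EC90 stimulate the cells; cAMP rise reported by CNG channel membrane potential dye signal; 0% = forskolin plus galanin with DMSO and 100% = forskolin alone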
NR2E3 ag conf – NR2E3 agonist confirmation in cells, cell-based, luminescence, CHO-S two-hybrid; shares compounds with NR2E3 ag-2; CHO-S mammalian two-hybrid NR2E3-NCOR, luciferase luminescence; inhibition, % at 3.98 µM; hit rate 51% among 2,300; AID 624378, 2012;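 active = average inhibition above a cutoff equal to the mean inhibition of all tested compounds plus one SD, cut at about 70% in these data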;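 note: 0% = DMSO in NR2E3 cells and 100% = DMSO in cells lacking NR2E3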
VP16 counter – GAL4-VP16 reporter modulators, confirmation, counter-screen for NR2E3 agonist project, cell-based, luminescence, CHO-S, high throughput | shares compounds with NR2E3 ag-2 | CHO-S GAL4-VP16 luciferase reporter | inhibition, % at 3.98 µM | hit rate 29% among 2,300;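 active = mean inhibition above a cutoff equal to the average over all tested compounds plus one standard deviation, cut at about 70% in these data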;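 note: luciferase from a UAS reporter driven by GAL4-VP16 transactivation; 0% = DMSO with VP16-transfected cells and 100% = DMSO with cells lacking VP16; higher means less reporter light so more repression of VP16 activity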
* marks the source's active call; other numbers are inactive results.

For COc1ccccc1C1C(C(=O)c2cc3ccccc3o2)=C(O)C(=O)N1CCN(C)C (configuration not stated) the results were NR2E3 ag-1 18, GASC-1 inh -2, NR2E3 ag-2 6, 697 NFkB inh 16, Jurkat NFkB inh 12 and GalR3 antagonist -3.
`COc1cc(OC)cc(-c2noc(-c3csc([C@@H]4C[C@H](O)[C@@H](CO)O4)n3)n2)c1` gave NR2E3 ag-2 -60 and GalR3 antagonist -5.
`COc1cnc(-c2ccccn2)nc1N(C)c1ccccc1` gave NR2E3 ag-1 -2, GASC-1 inh 8, NR2E3 ag-2 105*, 697 NFkB inh -36, Jurkat NFkB inh -26, GalR3 antagonist -10, NR2E3 ag conf 94* and VP16 counter -23.
CCN(CC)CCSc1nc2c([nH]1)c(=S)n(C)c(=O)n2C was read as NR2E3 ag-2 -40 and GalR3 antagonist -3.
For CC(OC(=O)c1cc(=O)[nH]c2ccccc12)C(=O)NC1CCCC1 (configuration not stated) the results were NR2E3 ag-1 2, GASC-1 inh 9, NR2E3 ag-2 -38, 697 NFkB inh 12, Jurkat NFkB inh 0 and GalR3 antagonist -8.
`O=C(/C=C/c1ccccc1)NC(NC(=S)Nc1cccc(Cl)c1)C(Cl)(Cl)Cl` (configuration not stated) gave NR2E3 ag-1 1, GASC-1 inh 3, NR2E3 ag-2 4, 697 NFkB inh -26, Jurkat NFkB inh -7 and GalR3 antagonist -2.
For CCN(CC)C(=O)c1ccc(/C=C/c2c[nH]c3ccccc23)[n+](C)c1 the results were NR2E3 ag-1 -12, GASC-1 inh -19, NR2E3 ag-2 -16, 697 NFkB inh 18, Jurkat NFkB inh 13 and GalR3 antagonist -2.
For CCC(C)c1ccccc1N1CC(C(=O)N2CCN(S(=O)(=O)c3cccc([N+](=O)[O-])c3)CC2)CC1=O (configuration not stated) the results were NR2E3 ag-2 11, 697 NFkB inh -3, Jurkat NFkB inh 3 and GalR3 antagonist 0.
`CC(=O)C1=C(C)N(CC(C)C)C(=S)NC1c1cccc(Cl)c1` (configuration not stated) gave GalR3 antagonist -5.
COc1cccc(C(=O)Nc2ccc3[nH]ncc3c2)c1 was read as NR2E3 ag-1 1, GASC-1 inh 0, NR2E3 ag-2 -29, 697 NFkB inh -45, Jurkat NFkB inh -70 and GalR3 antagonist -9.
Screening Cc1ccc(OC(=O)N(C)C[C@@H]2OCc3cn(nn3)CCCC(=O)N([C@@H](C)CO)C[C@H]2C)cc1 returned NR2E3 ag-2 -18 and GalR3 antagonist 0.
`CCN(Cc1cnn(C)c1)C(=O)c1ccc2nc(Cc3cccc(Cl)c3)oc2c1` gave NR2E3 ag-1 -1, GASC-1 inh -6, NR2E3 ag-2 -5, 697 NFkB inh -29, Jurkat NFkB inh 8 and GalR3 antagonist -6.
